# Results as given in ChEMBL document CHEMBL4190409, “New somatostatin-drug conjugates for effective targeting pancreatic cancer” (Bioorg Med Chem, 2018).
# Calls of active or inactive are those of the source. The rule behind the calls is not given here. Peptide text beside a SMILES is read from it.
# Assays:
# CAPAN-1 [1] = experiment: Cytotoxicity against human Capan1 cells after 48 hrs by XTT assay; format: functional, cell-based; conditions: CAPAN-1, 48 h
# In short: (§1)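 Cells seeded at 5-10 x 10^4 cells/mL and preincubated 24 h, then washed and given fresh medium with a concentration series for 48 h or 72 h. XTT added for a further 2-4 h, absorbance read at 480 and 680 nm. % growth inhibition taken against medium+solvent and solvent-free controls. DMSO final <0.05%. Tetraplicates, each experiment run twice.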
# CAPAN-1 [2] = experiment: Cytotoxicity against human Capan1 cells after 72 hrs by XTT assay; format: functional, cell-based; conditions: CAPAN-1, 72 h; in short: as §1
# PANC-1 [3] = experiment: Cytotoxicity against human PANC1 cells after 72 hrs by XTT assay; format: functional, cell-based; conditions: PANC-1, 72 h; in short: as §1
# PANC-1 [4] = experiment: Cytotoxicity against human PANC1 cells after 48 hrs by XTT assay; format: functional, cell-based; conditions: PANC-1, 48 h; in short: as §1
# [5] = Half life in IMDM culture medium by LC-MS analysis; format: physicochemical
# In short: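 Conjugate stock (10 µl) added to 1 ml IMDM (DME-based, 20% bovine serum) at 37°C. Aliquots taken at 1, 3, 6, 24, 48, 72 and 96 h, quenched with 2.5 vol ethanol, centrifuged, filtered and analysed by LC-MS. At least three measurements.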
# [6] = target: T1, Somatostatin receptor type 3 (Homo sapiens, UniProt P32745); experiment: Agonist activity at SSTR3 (unknown origin) expressed in HEK293 cells assessed as inhibition of forskolin-induced CRE promoter activity at 10 to 1000 nM by luciferase reporter gene assay; format: functional, cell-based
# T1 sequence (P32745 whole entry): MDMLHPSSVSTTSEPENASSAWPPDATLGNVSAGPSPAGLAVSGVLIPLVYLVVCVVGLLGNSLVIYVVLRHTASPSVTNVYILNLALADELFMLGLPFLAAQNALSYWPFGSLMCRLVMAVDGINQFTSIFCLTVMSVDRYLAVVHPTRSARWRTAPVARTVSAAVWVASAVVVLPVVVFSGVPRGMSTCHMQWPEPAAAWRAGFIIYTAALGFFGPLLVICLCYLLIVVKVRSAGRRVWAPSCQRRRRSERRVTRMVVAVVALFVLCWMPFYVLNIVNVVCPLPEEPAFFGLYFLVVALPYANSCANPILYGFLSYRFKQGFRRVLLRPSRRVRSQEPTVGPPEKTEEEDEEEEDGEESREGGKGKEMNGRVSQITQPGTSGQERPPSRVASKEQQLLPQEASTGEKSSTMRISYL
# In short: (§2)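 HEK-293 cells (70,000/well) co-transfected via JetPei with CRE-luciferase reporter, β-galactosidase construct and one SSTR subtype vector (empty pcDNA3.1 control). After 1 day, treated with 10 µM forskolin alone or with peptide. Luminescence read relative to forskolin alone and normalized to β-galactosidase (ONPG). Triplicates, representative of three experiments.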
# [7] = Drug uptake in pancreas of athymic nude mouse xenografted with human PANC1 cells at 120 mg/kg, iv measured after 24 hrs by fluorescent microscopic analysis; format: ADME, organism-based; conditions: in vivo
# In short: (§3)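 Five-week-old athymic nude mice inoculated subcutaneously in the dorsal left side with Panc-1 cells. When tumours reached 100 mm3, FITC-labelled peptide or peptide–CPT conjugate was given intravenously at 120 mg/kg as a single dose. At 24 h, tumour, spleen, pancreas, kidney and liver were excised and fluorescence was imaged by microscopy with a CCD camera.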
# [8] = Drug uptake in kidney of athymic nude mouse xenografted with human PANC1 cells at 120 mg/kg, iv measured after 24 hrs by fluorescent microscopic analysis; format: ADME, organism-based; conditions: in vivo; in short: as §3
# [9] = target: T2, Somatostatin receptor type 5 (Homo sapiens, UniProt P35346); experiment: Agonist activity at SSTR5 (unknown origin) expressed in HEK293 cells assessed as inhibition of forskolin-induced CRE promoter activity at 10 to 1000 nM by luciferase reporter gene assay; format: functional, cell-based; in short: as §2
# T2 sequence (P35346 whole entry): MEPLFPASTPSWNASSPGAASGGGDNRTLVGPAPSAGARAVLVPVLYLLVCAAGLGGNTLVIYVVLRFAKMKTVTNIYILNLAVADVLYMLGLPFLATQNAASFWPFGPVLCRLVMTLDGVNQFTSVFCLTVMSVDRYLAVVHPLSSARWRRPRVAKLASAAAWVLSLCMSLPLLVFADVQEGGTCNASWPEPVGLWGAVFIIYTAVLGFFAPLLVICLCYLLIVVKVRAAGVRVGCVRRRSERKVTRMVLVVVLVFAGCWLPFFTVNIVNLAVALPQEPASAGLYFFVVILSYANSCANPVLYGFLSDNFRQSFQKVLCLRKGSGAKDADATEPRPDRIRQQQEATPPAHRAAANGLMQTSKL
# [10] = Drug uptake in tumor of athymic nude mouse xenografted with human PANC1 cells at 120 mg/kg, iv measured after 24 hrs by fluorescent microscopic analysis; format: ADME, organism-based, Neoplasm; conditions: in vivo; in short: as §3
# [11] = target: T3, Somatostatin receptor type 4 (Homo sapiens, UniProt P31391); experiment: Agonist activity at SSTR4 (unknown origin) expressed in HEK293 cells assessed as inhibition of forskolin-induced CRE promoter activity at 10 to 1000 nM by luciferase reporter gene assay; format: functional, cell-based; in short: as §2
# T3 sequence (P31391 whole entry): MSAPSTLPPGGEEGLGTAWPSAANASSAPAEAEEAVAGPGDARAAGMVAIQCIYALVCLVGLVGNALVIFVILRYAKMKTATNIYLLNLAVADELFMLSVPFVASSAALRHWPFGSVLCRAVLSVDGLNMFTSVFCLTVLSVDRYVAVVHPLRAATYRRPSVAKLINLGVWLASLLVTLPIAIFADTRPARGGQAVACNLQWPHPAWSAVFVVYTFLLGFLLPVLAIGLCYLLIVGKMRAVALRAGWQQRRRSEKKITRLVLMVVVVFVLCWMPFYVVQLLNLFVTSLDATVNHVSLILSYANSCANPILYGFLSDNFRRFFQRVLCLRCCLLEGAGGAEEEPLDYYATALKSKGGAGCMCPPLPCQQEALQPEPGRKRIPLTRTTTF
# [12] = target: T4, Somatostatin receptor type 2 (Homo sapiens, UniProt P30874); experiment: Agonist activity at SSTR2 (unknown origin) expressed in HEK293 cells assessed as inhibition of forskolin-induced CRE promoter activity at 10 to 1000 nM by luciferase reporter gene assay; format: functional, cell-based; in short: as §2
# T4 sequence (P30874 whole entry): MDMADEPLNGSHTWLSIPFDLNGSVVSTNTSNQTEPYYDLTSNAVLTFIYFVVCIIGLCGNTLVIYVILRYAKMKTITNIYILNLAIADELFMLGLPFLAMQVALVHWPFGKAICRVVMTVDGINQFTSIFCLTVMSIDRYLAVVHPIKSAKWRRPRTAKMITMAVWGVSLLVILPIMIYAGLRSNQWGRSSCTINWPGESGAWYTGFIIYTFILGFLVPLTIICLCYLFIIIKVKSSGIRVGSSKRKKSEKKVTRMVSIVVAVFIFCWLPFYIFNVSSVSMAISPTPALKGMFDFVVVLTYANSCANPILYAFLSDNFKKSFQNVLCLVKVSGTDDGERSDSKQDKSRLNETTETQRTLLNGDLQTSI
# [13] = target: T5, Somatostatin receptor type 1 (Homo sapiens, UniProt P30872); experiment: Agonist activity at SSTR1 (unknown origin) expressed in HEK293 cells assessed as inhibition of forskolin-induced CRE promoter activity at 10 to 1000 nM by luciferase reporter gene assay; format: functional, cell-based; in short: as §2
# T5 sequence (P30872 whole entry): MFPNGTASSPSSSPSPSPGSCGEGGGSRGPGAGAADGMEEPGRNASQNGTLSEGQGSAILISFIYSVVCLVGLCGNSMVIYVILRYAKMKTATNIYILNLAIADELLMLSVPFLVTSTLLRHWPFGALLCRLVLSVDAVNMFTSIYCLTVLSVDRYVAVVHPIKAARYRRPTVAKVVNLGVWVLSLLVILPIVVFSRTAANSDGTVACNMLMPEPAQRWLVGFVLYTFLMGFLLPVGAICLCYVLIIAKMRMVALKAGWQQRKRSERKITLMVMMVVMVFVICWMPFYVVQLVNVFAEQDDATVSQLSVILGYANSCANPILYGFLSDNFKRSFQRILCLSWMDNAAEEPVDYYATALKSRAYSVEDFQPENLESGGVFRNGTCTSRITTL
# [14] = target: T5, Somatostatin receptor type 1; experiment: Drug uptake in HEK293 cells co-expressing SSTR1 (unknown origin) and RFP assessed as SSTR1-mediated drug accumulation by measuring mean fluorescence intensity measured after 30 mins by fluorescence microscopic analysis (reference value: 1.1); format: ADME, cell-based; conditions: hek293, 0.5 h
# [15] = target: T2, Somatostatin receptor type 5; experiment: Drug uptake in HEK293 cells co-expressing SSTR5 (unknown origin) and RFP assessed as SSTR5-mediated drug accumulation by measuring mean fluorescence intensity measured after 30 mins by fluorescence microscopic analysis (reference value: 1.1); format: ADME, cell-based; conditions: hek293, 0.5 h
# [16] = target: T4, Somatostatin receptor type 2; experiment: Drug uptake in HEK293 cells co-expressing SSTR2 (unknown origin) and RFP assessed as SSTR2-mediated drug accumulation by measuring mean fluorescence intensity at 400 nM measured after 15 mins in presence of SSTR2 agonist octreotide by fluorescence assay; format: cell-based; conditions: hek293, 0.25 h, 0.4 µM
# In short: (§4)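 FITC-peptide at 400 nM then added for 15 min. FITC/RFP fluorescence imaged; mean fluorescence intensity of FITC+ cells quantified (n = 10), representative of three experiments.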
# [17] = target: T3, Somatostatin receptor type 4; experiment: Drug uptake in HEK293 cells co-expressing SSTR4 (unknown origin) and RFP assessed as SSTR4-mediated drug accumulation by measuring mean fluorescence intensity at 400 nM measured after 15 mins in presence of SSTR2 agonist octreotide by fluorescence assay; format: cell-based; conditions: hek293, 0.25 h, 0.4 µM; in short: as §4
# [18] = target: T3, Somatostatin receptor type 4; experiment: Drug uptake in HEK293 cells co-expressing SSTR4 (unknown origin) and RFP assessed as SSTR4-mediated drug accumulation by measuring mean fluorescence intensity measured after 30 mins by fluorescence microscopic analysis (reference value: 1.1); format: ADME, cell-based; conditions: hek293, 0.5 h
# [19] = target: T4, Somatostatin receptor type 2; experiment: Drug uptake in HEK293 cells co-expressing SSTR2 (unknown origin) and RFP assessed as SSTR2-mediated drug accumulation by measuring mean fluorescence intensity measured after 30 mins by fluorescence microscopic analysis (reference value: 1.1); format: ADME, cell-based; conditions: hek293, 0.5 h
# [20] = target: T1, Somatostatin receptor type 3; experiment: Drug uptake in HEK293 cells co-expressing SSTR3 (unknown origin) and RFP assessed as SSTR3-mediated drug accumulation by measuring mean fluorescence intensity measured after 30 mins by fluorescence microscopic analysis (reference value: 1.1); format: ADME, cell-based; conditions: hek293, 0.5 h
Structure (SMILES),IC50 (CAPAN-1 [1]),IC50 (CAPAN-1 [2]),IC50 (PANC-1 [3]),IC50 (PANC-1 [4]),half-life [5],further results
COc1cc([C@@H]2c3[nH]c4ccccc4c3C[C@H]3COC(=O)N32)cc(OC)c1O,1570 nM,1230 nM,610 nM,,,
CC[C@@]1(O)C(=O)OCc2c1cc1n(c2=O)Cc2cc3ccccc3nc2-1 [CAMPTOTHECIN],,210 nM,90 nM,180 nM,,
COc1cc(C2c3[nH]c4ccccc4c3CC3COC(=O)N32)cc(OC)c1OC(=O)NCCCC(=O)N[C@H](Cc1ccccc1)C(=O)N[C@H]1CSSCCN(CC(N)=O)C(=O)[C@H](Cc2ccccc2)NC(=O)[C@H]([C@@H](C)O)NC(=O)[C@H](CCCCN)NC(=O)[C@H](Cc2c[nH]c3ccccc23)NC(=O)[C@@H](Cc2c[nH]c3ccccc23)NC(=O)[C@H](Cc2ccccc2)NC1=O (stereo partly drawn),250 nM,90 nM,2130 nM,2980 nM,5 h,
C[C@@H](O)[C@@H]1NC(=O)[C@H](CCCCN)NC(=O)[C@@H](Cc2c[nH]c3ccccc23)NC(=O)[C@H](Cc2ccccc2)NC(=O)[C@@H](NC(=O)[C@H](CCCNC(=N)N)NC(=O)[C@@H](Cc2ccccc2)NC(=O)CCCNC(=S)Nc2ccc(-c3c4ccc(=O)cc-4oc4cc(O)ccc34)c(C(=O)O)c2)CSSCCN(CC(N)=O)C(=O)[C@H](Cc2ccccc2)NC1=O,,,,,,inhibition [6]: Active; Drug uptake [7]: Not Active; Drug uptake [8]: Active; inhibition [9]: Active; Drug uptake [10]: Active; inhibition [11]: Active; inhibition [12]: Active; inhibition [13]: inactive
COc1cc(/C=C\c2ccc(ON[C@H](Cc3ccccc3)C(=O)N[C@@H](CCCNC(=N)N)C(=O)N[C@H]3CSSCCN(CC(N)=O)C(=O)[C@H](Cc4ccccc4)NC(=O)[C@H]([C@@H](C)O)NC(=O)[C@H](CCCCN)NC(=O)[C@@H](Cc4c[nH]c5ccccc45)NC(=O)[C@H](Cc4ccccc4)NC3=O)c(OC(=O)NCCCC(C)=O)c2)cc(OC)c1OC,670 nM,520 nM,1170 nM,1720 nM,15 h,
COc1ccc(/C=C\c2cc(OC)c(OC)c(OC)c2)cc1OC(=O)NCCCC(=O)N[C@H](Cc1ccccc1)C(=O)N[C@H]1CSSCCN(CC(N)=O)C(=O)[C@H](Cc2ccccc2)NC(=O)[C@H]([C@@H](C)O)NC(=O)[C@H](CCCCN)NC(=O)[C@H](Cc2c[nH]c3ccccc23)NC(=O)[C@@H](Cc2c[nH]c3ccccc23)NC(=O)[C@H](Cc2ccccc2)NC1=O,2560 nM,2090 nM,1190 nM,2670 nM,18 h,
"C[C@@H](O)[C@@H]1NC(=O)[C@H](CCCCN)NC(=O)[C@@H](Cc2c[nH]c3ccccc23)NC(=O)[C@H](Cc2ccccc2)NC(=O)[C@@H](NC(=O)[C@H](CCCNC(=N)N)NC(=O)[C@H](N)Cc2ccccc2)CSSCCN(CC(N)=O)C(=O)[C@H](Cc2ccccc2)NC1=O (HELM PEPTIDE1{[dF].R.C.F.[dW].K.T.F.[O=C(CN(CCS[*:3])[*:1])[*:2]].[am]}$PEPTIDE1,PEPTIDE1,3:R3-9:R3$$$V2.0)",> 50000 nM,> 50000 nM,> 50000 nM,> 50000 nM,,
COc1cc(C2c3[nH]c4ccccc4c3CC3COC(=O)N32)cc(OC)c1OC(=O)NCCCC(=O)N[C@H](Cc1ccccc1)C(=O)N[C@@H](CCCNC(=N)N)C(=O)N[C@H]1CSSCCN(CC(N)=O)C(=O)[C@H](Cc2ccccc2)NC(=O)[C@H]([C@@H](C)O)NC(=O)[C@H](CCCCN)NC(=O)[C@@H](Cc2c[nH]c3ccccc23)NC(=O)[C@H](Cc2ccccc2)NC1=O (stereo partly drawn),1470 nM,1430 nM,140 nM,270 nM,3 h,
C[C@@H](O)[C@@H]1NC(=O)[C@H](CCCCN)NC(=O)[C@@H](Cc2c[nH]c3ccccc23)NC(=O)[C@H](Cc2ccccc2)NC(=O)[C@@H](NC(=O)[C@H](N)Cc2ccccc2)CSSC[C@@H](C(=O)N[C@H](CO)[C@@H](C)O)NC1=O,,,,,,inhibition [6]: Active; inhibition [12]: Active
C[C@@H](O)[C@@H]1NC(=O)[C@H](CCCCN)NC(=O)[C@H](Cc2c[nH]c3ccccc23)NC(=O)[C@@H](Cc2c[nH]c3ccccc23)NC(=O)[C@H](Cc2ccccc2)NC(=O)[C@@H](NC(=O)[C@H](N)Cc2ccccc2)CSSCCN(CC(N)=O)C(=O)[C@H](Cc2ccccc2)NC1=O,> 50000 nM,> 50000 nM,> 50000 nM,> 50000 nM,,
C[C@@H](O)[C@@H]1NC(=O)[C@H](CCCCN)NC(=O)[C@H](Cc2c[nH]c3ccccc23)NC(=O)[C@@H](Cc2c[nH]c3ccccc23)NC(=O)[C@H](Cc2ccccc2)NC(=O)[C@@H](NC(=O)[C@@H](Cc2ccccc2)NC(=O)CCCNC(=S)Nc2ccc(-c3c4ccc(=O)cc-4oc4cc(O)ccc34)c(C(=O)O)c2)CSSCCN(CC(N)=O)C(=O)[C@H](Cc2ccccc2)NC1=O,,,,,,inhibition [6]: Active; Flu intensity [14]: 0.9; Flu intensity [15]: 48.8; inhibition [9]: Active; Flu intensity [16]: 0.9; Flu intensity [17]: 21.1; Flu intensity [18]: 32.4; Flu intensity [19]: 6.7; inhibition [11]: Active; Flu intensity [20]: 42.1; inhibition [12]: Active; inhibition [13]: inactive
COc1ccc(/C=C\c2cc(OC)c(OC)c(OC)c2)cc1O [COMBRETASTATIN A4],840 nM,,160 nM,,,
